Entries after “also recorded” stand apart in the source; their conditions may differ.
T1: CarS1 (Myxococcus xanthus, UniProt Q06911)
T1 sequence (Q06911 1-86): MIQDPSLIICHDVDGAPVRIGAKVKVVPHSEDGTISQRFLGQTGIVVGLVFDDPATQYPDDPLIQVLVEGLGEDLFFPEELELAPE

T2: CarS (Myxococcus xanthus, UniProt Q06911)
T2 sequence (Q06911 1-111): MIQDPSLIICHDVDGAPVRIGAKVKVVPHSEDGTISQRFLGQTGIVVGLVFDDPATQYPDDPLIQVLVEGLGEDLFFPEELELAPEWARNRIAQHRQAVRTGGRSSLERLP

B1: CarANt: the highly basic and autonomously folded N-terminal DNA-binding domain of CarA (protein)
chain: MTLRIRTIARMTGIREATLRAWERRYGFPRPLRSEGNNYRVYSREEVEAVRRVARLIQEEGLSVSEAIAQVKTEPPRE
modifications: left off: H6, end not stated, cleaved
B2: R27A variant of whole CarH (protein)
chain: MAERTYRINIAAELAGVRVELIRAWEARYGVLTPRRTPAGYRAYTDRDVAVLKQLKRLTDEGVAISEAAKLLPQLMEGLEAEVAGRGASQDARPHAETWRESMLAATQAYDQPRVSDVLDEVLAALPPLKAFDEVLAPLLCDVGERWESGTLTVAQEHLVSQMVRARLVSLLHAAPLGRHRHGVLACFPEEEHEMGLLGAALRLRHLGVRVTLLGQRVPAEDLGRAVLALRPDFVGLSTVASRSAEDFEDTLTRLRQALPRGLPVWVGGAAARSHQAVCERLAVHVFQGEEDWDRLAGT

Assays:
CarS1 [1] = target: T1, CarS1; assay: NMR chemical shift mapping on labeled H6CarS1; assay type: binding; settings: ^15N, ^13C-H6CarS1 0.10–0.25 mM titrated with unlabeled CarANt, P01 or P02, 25°C or 45°C
CarS(D52A/D53A) = assay: ITC titration with CarS; assay type: binding, Myxococcus xanthus; settings: pH 7.5
Method in brief: (§1)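 ITC in 100 mM NaCl, 50 mM phosphate pH 7.5, 2 mM β-mercaptoethanol, 0.05% sodium azide; samples were dialysed or dissolved in this buffer and degassed. Cell held 20 µM CarANt or peptide, titrated with 30 injections of 0.22 mM CarS variant, stirring 300 rpm. Heat of dilution was subtracted using buffer controls. Data were fit to a single-site model; at least two independent titrations.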

CarS [2] = target: T2, CarS; assay: ITC titration with CarS; assay type: binding; settings: ITC
CarS1 [3] = target: T1, CarS1; assay: Far-UV CD spectroscopy with CarS1; settings: 1:1 molar ratio with CarS1, 25°C, 100 mM KF, 7.5 mM phosphate pH 7.5
Method in brief: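 Far-UV CD at 25°C, 10–20 µM samples in 100 mM KF, 7.5 mM phosphate pH 7.5, three scans averaged, 0.2-nm steps. Peptide (18 µM) or CarANt (11 µM) was measured alone and mixed 1:1 with CarS1. The read-out was molar ellipticity difference between the mixture and CarS1 alone.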

CarS(F77A) = assay: ITC titration with CarS; assay type: binding, Myxococcus xanthus; settings: pH 7.5
Method in brief: as §1

CarS [4] = target: T2, CarS; assay: Far-UV CD spectroscopy with CarS; settings: 25°C, 100 mM KF, 7.5 mM phosphate pH 7.5
Method in brief: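 Far-UV CD was recorded at 25°C in 0.2-nm steps (adaptive sampling) with 2-nm slit width, averaging three scans. Samples were 10–20 µM protein, peptide or 1:1 mixture in 100 mM KF, 7.5 mM phosphate pH 7.5. The instrument was calibrated with (+)-10-camphorsulfonic acid.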

[5] = Analytical gel filtration of pure proteins; assay type: physicochemical; settings: Superdex200, 50 mM phosphate pH 7.5, 2 mM β-mercaptoethanol
Method in brief: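 Superdex200 analytical size-exclusion HPLC in 50 mM phosphate pH 7.5, 2 mM β-mercaptoethanol and the required NaCl. Samples were 10–50 µM pure protein, or CarNt or CarHNt mixed with CarS or variant at equivalent concentrations. Flow was 0.4 ml/min with detection at 280, 235 and 220 nm. Peak fractions were identified by SDS–PAGE. Mr was taken from elution volume via log Mr = 7.64 – 0.209 Ve.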

CarS [6] = target: T2, CarS; assay: Yeast two-hybrid interaction with CarS; assay type: cell-based; settings: not shown
Method in brief: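 Yeast EGY48 carrying lacZ reporter pSH18-34 was cotransformed (lithium acetate) with LexA–CarA and B42–CarS or variant fusions. Equal-density cultures were spotted on galactose or glucose (basal fusion expression) plates with leucine, grown 1 day at 30°C, then overlaid with X-Gal agarose for 2–3 h (Gal) or ≥7 h (Glu). Interaction was scored by blue colour; single-hybrid cells served as controls.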

Molecule | Chemical shift perturbations of labeled H6CarS1 (CarS1 [1]) | ITC heat change / binding (CarS(D52A/D53A)) | KD relative to P01 and P02 (CarS [2]) | N (binding stoichiometry) (CarS [2]; CarS, 25 °C, pH 7.5, 100 mM NaCl, 50 mM phosphate, 2 mM β-mercaptoethanol, 0.05% sodium azide, 20 µM CarANt or peptide titrated with 0.22 mM CarS, average of at least two independent titrations) | ΔH (CarS [2]; CarS, 25 °C, pH 7.5, 100 mM NaCl, 50 mM phosphate, average of at least two independent titrations) | Kd (CarS [2]; CarS, 25 °C, pH 7.5, 100 mM NaCl, 50 mM phosphate, single-site binding model, average of at least two independent titrations) | Far-UV CD change / helix content in presence of CarS1 (CarS1 [3]) | ITC heat change / binding (CarS(F77A)) | Far-UV CD change in presence of CarS (CarS [4]) | Apparent Mr of pure protein [5] | Two-hybrid interaction with CarS (CarS [6])
B1 | significant perturbations for the methyl cross-peaks of V26, L63, L75, L81 (Figure 1C) and I64 | could not be detected; also recorded: ^aHeat changes were negligible or undetected for the following titrations: (i) CarANt or P01 with CarS(F77A) or CarS(D52A/D53A); (ii) P03 with CarS or CarS1; (iii) TtP01 with CarS (for details on peptides P01, P02, P03, CHP01 and TtP01, see Figures 3A and 4A, and text) | over an order of magnitude lower | 0.94 ± 0.01 | −9.24 ± 0.02 kcalmol^−1 | ~10 nM | no significant change | could not be detected; also recorded: ^aHeat changes were negligible or undetected for the following titrations: (i) CarANt or P01 with CarS(F77A) or CarS(D52A/D53A); (ii) P03 with CarS or CarS1; (iii) TtP01 with CarS (for details on peptides P01, P02, P03, CHP01 and TtP01, see Figures 3A and 4A, and text) | in a manner similar to CarS1 | 9.6 kDa | –
B2 | – | – | – | – | – | – | – | – | – | – | lack of interaction with CarS
